Results as given in ChEMBL document CHEMBL4715736, “Identification of anticancer agents based on the thieno[2,3-b]pyridine and 1H-pyrazole molecular scaffolds” (2016).

Experiments:
Format in all cases: functional
Settings in all cases: read-out: Activity
SF-539 = experiment: Growth inhibition of human SF-539 cells assessed as cell growth at 10 uM incubated for 48 hrs by sulforhodamine B assay relative to control
Procedure, shortened: (§1)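 Run by the NCI Developmental Therapeutics Program as part of its 60-line human tumour panel. Each compound tested at a single 10 µM dose. Growth expressed as % relative to untreated control cells (100%).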

NCI-H522 = experiment: Growth inhibition of human NCI-H522 cells assessed as cell growth at 10 uM incubated for 48 hrs by sulforhodamine B assay relative to control
Procedure, shortened: (§2)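 Submitted to the NCI Developmental Therapeutics Program for the NCI60 human tumour cell line panel. First screen at a single 10 µM concentration. Read-out is growth relative to untreated control cells set at 100%.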

HOP-92 = experiment: Growth inhibition of human HOP-92 cells assessed as cell growth at 10 uM incubated for 48 hrs by sulforhodamine B assay relative to control; procedure, shortened: as §2
CAKI-1 = experiment: Growth inhibition of human CAKI-1 cells assessed as cell growth at 10 uM incubated for 48 hrs by sulforhodamine B assay relative to control
Procedure, shortened: (§3)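 NCI Developmental Therapeutics Program NCI60 panel. Compounds that were active in the 10 µM one-dose screen went on to dose–response testing. Growth at each concentration is expressed relative to untreated control (100%). GI50 (concentration giving 50% of maximal inhibition of proliferation) and TGI (concentration giving total growth inhibition) were derived from the curves.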

TK-10 = experiment: Growth inhibition of human TK-10 cells assessed as cell growth at 10 uM incubated for 48 hrs by sulforhodamine B assay relative to control; procedure, shortened: as §1
HOP-62 = experiment: Growth inhibition of human HOP-62 cells assessed as cell growth at 10 uM incubated for 48 hrs by sulforhodamine B assay relative to control; procedure, shortened: as §2
NCI-H460 = experiment: Growth inhibition of human NCI-H460 cells assessed as cell growth at 10 uM incubated for 48 hrs by sulforhodamine B assay relative to control; procedure, shortened: as §2
CCRF-CEM = experiment: Growth inhibition of human CCRF-CEM cells assessed as cell growth at 10 uM incubated for 48 hrs by sulforhodamine B assay relative to control; procedure, shortened: as §3
Hs-578T = experiment: Growth inhibition of human Hs-578T cells assessed as cell growth at 10 uM incubated for 48 hrs by sulforhodamine B assay relative to control; procedure, shortened: as §2
DU-145 = experiment: Growth inhibition of human DU-145 cells assessed as cell growth at 10 uM incubated for 48 hrs by sulforhodamine B assay relative to control; procedure, shortened: as §3
NCI/ADR-RES = experiment: Growth inhibition of human NCI/ADR-RES cells assessed as cell growth at 10 uM incubated for 48 hrs by sulforhodamine B assay relative to control; procedure, shortened: as §2
UACC-257 = experiment: Growth inhibition of human UACC-257 cells assessed as cell growth at 10 uM incubated for 48 hrs by sulforhodamine B assay relative to control; procedure, shortened: as §1
MCF7 = experiment: Growth inhibition of human MCF7 cells assessed as cell growth at 10 uM incubated for 48 hrs by sulforhodamine B assay relative to control; procedure, shortened: as §2
786-0 = experiment: Growth inhibition of human 786-0 cells assessed as cell growth at 10 uM incubated for 48 hrs by sulforhodamine B assay relative to control; procedure, shortened: as §3
T47D = experiment: Growth inhibition of human T47D cells assessed as cell growth at 10 uM incubated for 48 hrs by sulforhodamine B assay relative to control; procedure, shortened: as §1
HL-60(TB) = experiment: Growth inhibition of human HL-60(TB) cells assessed as cell growth at 10 uM incubated for 48 hrs by sulforhodamine B assay relative to control
Procedure, shortened: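 Screened by the NCI Developmental Therapeutics Program on its panel of 60 human tumour cell lines. Compounds were first tested at a single 10 µM dose, and compounds active there went to dose-response curves. Growth is expressed relative to untreated control (100%). GI50 (50% of maximal proliferation inhibition) and TGI (total growth inhibition) were derived from the dose-response data.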

MDA-MB-231 = experiment: Growth inhibition of human MDA-MB-231 cells assessed as cell growth at 10 uM incubated for 48 hrs by sulforhodamine B assay relative to control; procedure, shortened: as §2
SK-MEL-2 = experiment: Growth inhibition of human SK-MEL-2 cells assessed as cell growth at 10 uM incubated for 48 hrs by sulforhodamine B assay relative to control; procedure, shortened: as §1
HCT-15 = experiment: Growth inhibition of human HCT-15 cells assessed as cell growth at 10 uM incubated for 48 hrs by sulforhodamine B assay relative to control; procedure, shortened: as §2
SNB-75 = experiment: Growth inhibition of human SNB-75 cells assessed as cell growth at 10 uM incubated for 48 hrs by sulforhodamine B assay relative to control; procedure, shortened: as §1
MOLT-4 = experiment: Growth inhibition of human MOLT-4 cells assessed as cell growth at 10 uM incubated for 48 hrs by sulforhodamine B assay relative to control; procedure, shortened: as §2

SMILES	growth at 10 µM (SF-539)	growth at 10 µM (NCI-H522)	growth at 10 µM (HOP-92)	growth at 10 µM (CAKI-1)	growth at 10 µM (TK-10)	growth at 10 µM (HOP-62)	growth at 10 µM (NCI-H460)	growth at 10 µM (CCRF-CEM)	growth at 10 µM (Hs-578T)	growth at 10 µM (DU-145)	growth at 10 µM (NCI/ADR-RES)	growth at 10 µM (UACC-257)	growth at 10 µM (MCF7)	growth at 10 µM (786-0)	growth at 10 µM (T47D)	growth at 10 µM (HL-60(TB))	growth at 10 µM (MDA-MB-231)	growth at 10 µM (HCT-15)	growth at 10 µM (SNB-75)	growth at 10 µM (MOLT-4)	other results
CC1(C)CCc2cc(-c3ccn(S(=O)(=O)c4ccc(C(C)(C)C)cc4)n3)ccc2O1	91.2%	66.5%	73.2%	68.9%	84.3%	120%	82.9%	74.4%	97.8%	70%	82.5%	63%	95.7%	79.9%	84.9%	111%	78.4%	87%	100%	98.5%	growth at 10 µM (SK-MEL-2): 58.2%
COc1ccc(S(=O)(=O)n2ccc(-c3ccc4c(c3)CCC(C)(C)O4)n2)cc1OC	97.2%	65.8%	58.3%	58.3%	72.1%	112%	69.6%	82.2%	91.5%	82.6%	56.5%	57.1%	64.3%	79.4%	43.7%	94.7%	82.5%	71.9%	84.6%	63.8%	growth at 10 µM (SK-MEL-2): 56.1%
COc1ccc(-c2ccn(S(=O)(=O)c3ccc(OC)cc3)n2)cc1	87.3%		38.8%	66.2%		101%	75%	71.3%	93.6%	93.9%	88.4%	86.2%	97.9%	80.2%	58.8%	99.4%	96.2%	83%	88.9%	73.2%	
CC1(C)CCc2cc(-c3ccn(S(=O)(=O)c4ccc(C(F)(F)F)cc4)n3)ccc2O1	94.6%		71.8%	76.7%		119%	92%	82.8%	101%	103%	92.4%	86.8%	84.9%	82.5%	63.9%	117%	112%	87.4%	93.5%	78.7%	
CC1(C)CCc2cc(-c3ccn(S(=O)(=O)c4ccccc4)n3)ccc2O1	92.8%		60%	62.9%		108%	72.8%	65.6%	90.1%	85.6%	76%	82.7%	76.1%	74.5%	50.5%	89.4%	104%	64.9%	78.9%	61.5%	
